Calls of active or inactive are those of the source. The calls are words filed in the database; no cut-off is given here.
Assays:
3T3-L1 [1] = experiment: Cytotoxicity against mouse 3T3L1 cells assessed as effect on cell viability at 10 uM after 48 hrs by MTT assay; format: cell-based; details: 3t3-l1, 48 h
Outline: (§1)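 3T3-L1 preadipocytes incubated 48 h with 5, 10, 20 or 40 μM compound; viability read by MTT assay against 0.1% DMSO-treated control cells. Mean ± SD of three independent experiments.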

3T3-L1 [2] = experiment: Cytotoxicity against mouse 3T3L1 cells assessed as reduction in cell viability at 40 uM after 48 hrs by MTT assay; format: cell-based; details: 3t3-l1, 48 h; outline: as §1
3T3-L1 [3] = experiment: Reduction in lipid accumulation in mouse 3T3L1 cells at 10 uM by Oil Red O staining-based absorbance method relative to control; format: functional
Outline: (§2)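 3T3-L1 preadipocytes differentiated to mature adipocytes, then treated with compound (screen at 10 μM; concentration series 10, 20, 40, 80 μM). Lipid stained with Oil Red O, dye extracted and absorbance read at 492 nm; microscopic images also taken. Compared with vehicle; mean ± SD of two independent experiments.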

[4] = biological target: T1, Bile acid receptor (Homo sapiens) (UniProt Q96RI1); experiment: Transactivation of FXR (unknown origin) at 10 uM by cell-based dual luciferase reporter gene assay
T1 sequence (whole entry): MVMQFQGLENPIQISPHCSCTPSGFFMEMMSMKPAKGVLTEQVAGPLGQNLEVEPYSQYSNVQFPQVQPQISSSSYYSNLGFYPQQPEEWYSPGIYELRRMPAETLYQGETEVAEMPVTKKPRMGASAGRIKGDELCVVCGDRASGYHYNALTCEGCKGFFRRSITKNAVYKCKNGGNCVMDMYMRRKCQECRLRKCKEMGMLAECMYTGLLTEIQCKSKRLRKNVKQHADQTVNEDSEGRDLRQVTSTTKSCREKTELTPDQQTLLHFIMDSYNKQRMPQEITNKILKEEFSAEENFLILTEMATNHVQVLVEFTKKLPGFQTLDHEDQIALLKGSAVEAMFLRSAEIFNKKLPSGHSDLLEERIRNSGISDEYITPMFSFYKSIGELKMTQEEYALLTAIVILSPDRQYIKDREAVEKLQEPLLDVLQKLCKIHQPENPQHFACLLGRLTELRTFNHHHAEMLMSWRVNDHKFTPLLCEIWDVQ
Outline: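 Cell-based FXR transactivation measured with a dual-luciferase reporter system; cells exposed to 10 μM compound. Mean ± SEM, n = 3.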

[5] = biological target: T1, Bile acid receptor (Homo sapiens); experiment: Agonist activity against FXR in human HepG2 cells assessed as down regulation of SREBP-1c mRNA expression at 10 uM by RT-PCR analysis; format: cell-based
Outline: (§3)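 HepG2 cells exposed to test agent at 10 μM; mRNA of FXR and FXR-regulated genes SHP, BSEP and SREBP-1c quantified by real-time PCR relative to vehicle. Mean ± SEM, n = 3.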

HepG2 [6] = experiment: Up-regulation of FXR mRNA expression in human HepG2 cells at 10 uM by RT-PCR analysis; format: functional, cell-based; outline: as §3
[7] = Hepatotoxicity in human HepG2 cells assessed as reduction in cell viability at 80 uM; format: toxicity, cell-based; details: hepg2, 80 µM
3T3-L1 [8] = experiment: Reduction in lipid accumulation in mouse 3T3L1 cells at 80 uM by Oil Red O staining-based absorbance method relative to control; format: functional; parameters: scale not given: the % may be the effect or the level left; outline: as §2
3T3-L1 [9] = experiment: Reduction in lipid accumulation in mouse 3T3L1 cells by Oil Red O staining-based absorbance method; format: functional, cell-based; outline: as §2
HepG2 [10] = experiment: Induction of cell proliferation in human HepG2 cells at <20 uM; format: functional, cell-based
3T3-L1 [11] = experiment: Reduction in lipid accumulation in mouse 3T3L1 cells at 10 to 80 uM by Oil Red O staining-based microscopic analysis; format: functional, cell-based; outline: as §2
[12] = biological target: T1, Bile acid receptor (Homo sapiens); experiment: Agonist activity against FXR in human HepG2 cells assessed as up-regulation of BSEP mRNA expression at 10 uM by RT-PCR analysis; format: cell-based; outline: as §3
[13] = biological target: T1, Bile acid receptor (Homo sapiens); experiment: Agonist activity against FXR in human HepG2 cells assessed as up-regulation of SHP mRNA expression at 10 uM by RT-PCR analysis; format: cell-based; outline: as §3
3T3-L1 [14] = experiment: Increase in cell viability of mouse 3T3L1 cells at 5 uM after 48 hrs by MTT assay; format: functional, cell-based; outline: as §1

Structure (SMILES) | Activity (3T3-L1 [1]) | Activity (3T3-L1 [2]) | Activity (3T3-L1 [3]) | other results
CC(C)c1onc(-c2c(Cl)cccc2Cl)c1COc1ccc2c(=O)c(-c3ccc([N+](=O)[O-])cc3)coc2c1 | Non-Toxic | Non-Toxic | Active | 
CCOC(=O)COc1ccc(-c2coc3cc(OCc4c(-c5c(Cl)cccc5Cl)noc4C(C)C)ccc3c2=O)cc1 | Non-Toxic | Non-Toxic | Active | 
CC(C)c1onc(-c2c(Cl)cccc2Cl)c1COc1ccc(/C=C/c2cccc(C(=O)O)c2)c(Cl)c1 | Non-Toxic |  | Active | Activity [4]: Active
CC(C)c1onc(-c2c(Cl)cccc2Cl)c1COc1ccc2c(=O)c(-c3ccc(O)cc3)coc2c1 | Non-Toxic | Toxic | Active | 
CCNC(=O)c1ccc(-c2coc3cc(OCc4c(-c5c(Cl)cccc5Cl)noc4C(C)C)ccc3c2=O)cc1 | Non-Toxic | Non-Toxic | Active | 
CC(C)c1onc(-c2c(Cl)cccc2Cl)c1COc1ccc2c(=O)c(-c3ccc(C(=O)O)cc3)coc2c1 | Non-Toxic | Non-Toxic | Active | 
CNC(=O)c1ccc(-c2coc3cc(OCc4c(-c5c(Cl)cccc5Cl)noc4C(C)C)ccc3c2=O)cc1 | Non-Toxic | Non-Toxic | Active | 
CC(C)c1onc(-c2c(Cl)cccc2Cl)c1COc1ccc2c(=O)c(-c3ccc(C(=O)N(C)C)cc3)coc2c1 | Non-Toxic | Non-Toxic | Active | Activity [5]: Active; Activity [4]: Active; Activity (HepG2 [6]): Active; Activity [7]: Non-Toxic; Activity (3T3-L1 [8]): >50%; Activity (3T3-L1 [9]): Dose-dependent effect; Activity (HepG2 [10]): Active; Activity (3T3-L1 [11]): Active; Activity [12]: Active; Activity [13]: Active
COc1ccc(-c2coc3cc(OCc4c(-c5c(Cl)cccc5Cl)noc4C(C)C)ccc3c2=O)cc1 | Non-Toxic | Non-Toxic | Active | 
COC(=O)c1ccc(-c2coc3cc(OCc4c(-c5c(Cl)cccc5Cl)noc4C(C)C)ccc3c2=O)cc1 | Non-Toxic | Non-Toxic | Active | 
CC(C)c1onc(-c2c(Cl)cccc2Cl)c1COc1ccc2c(=O)c(-c3ccc(C(=O)NC4CC4)cc3)coc2c1 | Non-Toxic | Non-Toxic | Active | Activity (3T3-L1 [14]): Active
CC(C)c1onc(-c2c(Cl)cccc2Cl)c1COc1ccc2c(=O)c(-c3ccc(F)cc3)coc2c1 | Non-Toxic | Non-Toxic |  | 
CC(C)c1onc(-c2c(Cl)cccc2Cl)c1COc1ccc2c(=O)c(-c3ccc(OCC(=O)O)cc3)coc2c1 | Non-Toxic | Non-Toxic | Active | 

— ChEMBL document CHEMBL4257574, “Structure-guided design and synthesis of isoflavone analogs of GW4064 with potent lipid accumulation inhibitory activities” (Bioorg Med Chem Lett, 2018)
